From ChEMBL document CHEMBL4513216, “Probing the Open Global Health Chemical Diversity Library for Multistage-Active Starting Points for Next-Generation Antimalarials” (ACS Infect Dis, 2020) come the findings set out here.

Molecules are shown by their SMILES.

The nature of this data set: Toxicity liver stage against HepG2, at 10uM. Type of data set: cell-based. Details: test concentration 10 uM, cell line HepG2-A16-CD81EGFP. As to conditions: human, HepG2-A16-CD81EGFP cells; read-out: INHIBITION
The essentials: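 Uninfected HepG2-A16-CD81EGFP cells, 3 × 10^3 per well, 1536-well, plated on prespotted compound at 10 μM final, parasite-free screening media added to match infected plates; puromycin 10 μM positive, DMSO 0.5% negative; run in parallel with 48 h PbLuc assay at 37 °C, 5% CO2; viability by CellTiter-Glo luminescence, normalized to controls.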
Take `CC(C)(C)OC(=O)NC(C)(C)c1noc(Cn2ccnc2)n1`: the cytotoxicity at 10 µM stood at 8.73%.
The value for `O=C(CSC1=NS(=O)(=O)c2cc(F)ccc2N1)c1ccccc1` was -10.7%; that for `Oc1ccccc1CN1CCCCCC1c1cccs1` (stereo not drawn) was -3.2%; that for `Nc1c(N2CCCCC2)ncnc1N1CCOCC1` was 3.66%.
Consider `Cc1nn(-c2ccc(C(=O)O)cc2)c2c1C(CC(C)C)SCC(=O)N2` (stereo not drawn), for which the cytotoxicity at 10 µM was -2.43%.
The value for `COCCNC(=O)Cn1cc(OCc2ccccc2F)c(=O)cc1CO` was -173%; that for `CCc1nnc2ccc(N3CCN(S(=O)(=O)c4ccc(C)s4)CC3)nn12` was 1.5%.
In the case of `Cc1ccc(-n2nnc(C(=O)NCC3CCCCC3)n2)cc1` it was -3.5%; in that of `Cc1nc(C)c(C(=O)Nc2cc(N3CCC(C)CC3)ncn2)s1`, -8.11%; in that of `CN(C)C(=O)NCc1ncn2c1CN(S(C)(=O)=O)CCC2`, 11%.
The value for `O=C(c1nc2c(s1)CCCN2CC1CC1)N1CCCC1` was 15.2%; that for `CN1CCc2c(C#N)c(NCc3ccncc3)n3cnnc3c2C1` was 10.8%; that for `CC(=O)c1nn(-c2ccccc2)c(C)c1C(C)=O` was 2.27%.
For `Cc1cs/c(=N\C(=O)Cn2nc(N3CCSCC3)ccc2=O)[nH]1`, the cytotoxicity at 10 µM was 2.33%.
In the case of `Cc1cccc2c1cnn2CCC(=O)NCC(=O)N(C)C` it was 7.03%; in that of `CCc1c(C)nc2cc(-c3nccn3C)nn2c1N1CCCC(CO)C1` (stereo not drawn), 3.06%.
In the case of `COc1ccccc1OCc1nc(C(C)C)no1` it was 14%.
In the case of `CN(Cc1nnc2ccccn12)C(=O)CC1CCCCC1` it was 13.7%; in that of `Cn1c(NCc2ccc(C(N)=O)cc2)nc2cc(Cl)ccc21`, 1.42%; in that of `CCCC(C)CS(=O)(=O)NCCc1csc(N2CCCC2)n1` (stereo not drawn), 7.47%.
`CCN1CCCCC1C(=O)N1CCC(OC2CCCC2)CC1` (stereo not drawn): the cytotoxicity at 10 µM is -20.6%.
The value for `Cc1cc(C)n2c(CNCc3ccc(OC(F)F)cc3)cnc2n1` was -145%; that for `CCOCC(=O)Nc1cc(-c2cccc(F)c2F)n[nH]1` was 0.107%.
In the case of `Cc1nnc(CSc2n[nH]c(-c3ccccn3)n2)o1` it was 5.81%; in that of `Cc1noc(C)c1C(=O)N(C)C(C)c1ccc(S(C)(=O)=O)cc1` (stereo not drawn), 4.96%.
Turning to `CCN(CC)C(=O)N1CCOCC1c1c(C)nn(C)c1C` (stereo not drawn), the cytotoxicity at 10 µM stood at 11.3%.
The value for `Cn1cc(NS(=O)(=O)CC2CCCCO2)cn1` (stereo not drawn) was -5.41%; that for `CC(C)(C)OCCN1CCCC1c1nc(Cc2ccc(F)cc2)no1` (stereo not drawn) was -7.1%; that for `O=C(c1ccoc1)N1CCC(NCc2cccnc2)CC1` was 8.21%.
The value for `CC(CCc1ccccc1F)C(=O)NS(=O)(=O)CC1CC1` (stereo not drawn) was -5.36%; that for `CCC(C)NC(=O)CN1CCC2(CC1)OCCO2` (stereo not drawn) was -4.92%; that for `CC(C)NC(=O)CCNC(=O)c1cnc(Cc2ccc(F)cc2)s1` was 2.87%.
In the case of `CCN(C(=O)CSc1ccc(C(F)(F)F)cn1)C1CC1` it was 7.77%; in that of `CN(C)CCN(Cc1ccc(Cl)cc1)C(=O)c1ccncc1`, 7.99%.
For `COc1cc(NC(=O)c2ccc(Cl)cc2F)c(C(=O)N(C)C)cc1OC`, the cytotoxicity at 10 µM is -18.9%.
In the case of `CC(CN1CCCC1=O)NC(=O)c1cc(-c2cccc(Cl)c2)no1` (stereo not drawn) it was 5.75%; in that of `COC(=O)c1ccc(S(=O)(=O)N(C)CC(N)=O)c(Cl)c1`, -1.65%; in that of `CC(C)(C)c1nc(CN(CCC2CCCCC2)CC(N)=O)no1`, -3.08%.
In the case of `Cc1nc(C2CCCCC2)sc1C(=O)O` it was 15%; in that of `Cc1noc(OCCOc2cccc(C#N)c2)n1`, 0.63%.
As for `CC(CCS(C)(=O)=O)NC(=O)NCc1ccc2c(c1)CCC2` (stereo not drawn), the cytotoxicity at 10 µM is -143%.
As to `CC1CCC(O)(CN2CCN(CCNC(=O)C3CCC3)CC2)CC1` (stereo not drawn), the cytotoxicity at 10 µM is -0.118%.
In the case of `Cc1cc(C)n(C2CN(c3ncnc4[nH]ccc34)C2)n1`, the cytotoxicity at 10 µM stood at 6.59%.
The value for `O=C(C1CCCN1S(=O)(=O)C1CCCC1)N1CCSCC1` (stereo not drawn) was 4.71%; that for `Cc1nccn1-c1ccc(CNC(=O)c2ccc[nH]2)cn1` was -14.2%.
The value for `CC(C)NC(=O)CCCn1cnc2ccccc2c1=O` was 15.2%; that for `COc1cccc(C2CN(CCc3ccncc3)CCO2)c1` (stereo not drawn) was -10.1%.
The value for `Cc1noc(COCC(=O)Nc2ccc(Br)c(C)n2)n1` was 6.19%; that for `Cc1ccccc1NS(=O)(=O)c1ccc(C(=O)O)cc1F` was 7.94%; that for `COc1cc(N2CCC3(CC2)OCC(=O)NC3C)ncn1` (stereo not drawn) was 1.95%.
`CCOC1COC2(CCN(c3ncc(C)cn3)CC2)C1` (stereo not drawn): the cytotoxicity at 10 µM was found to be 7.21%.
In the case of `O=C(c1ccncc1)N1C[C@@H](OCc2cccnc2)[C@H]2OCCC[C@H]21` it was 0.866%; in that of `Cn1cnc(-c2cc(C(=O)N3CCOCC3)c3ccccn23)c1`, 4.79%.
The value for `C[C@@H]1CN(C2Cc3ccccc3C2)CC[C@@]1(O)C1CCOCC1` was -4.04%; that for `Cc1cc(C(=O)N2CCCCC2c2nc3cc(F)ccc3[nH]2)nn1C` (stereo not drawn) was 4.42%; that for `Cc1ccc(-c2ccnc(NC(C)c3n[nH]c(=O)[nH]3)n2)c(C)n1` (stereo not drawn) was 1.33%.
`Cc1nc2c(c(NC3CC3)n1)CCN(C(=O)CCc1cccnc1)CC2`: the cytotoxicity at 10 µM was -9.1%.
The value for `O=C(NCC(F)F)c1ccc(S(=O)(=O)NCCc2c[nH]cn2)cc1` was -1.99%.
In the case of `CCS(=O)(=O)c1ncc(CN(C)Cc2cccc(OC)c2)n1CCOC` it was -0.636%.
The value for `C[C@H](NC(=O)c1cccc(CCC(C)(C)O)c1)C(N)=O` was -0.511%.
Take `Cc1cc(C(=O)N2CC[C@H](N3CCOCC3)[C@H](CCCO)C2)c(C)n1C`: the cytotoxicity at 10 µM was -138%.
In the case of `Cc1ccc(NC(=O)CN[C@H](C(N)=O)C(C)C)cc1F` it was 11%.
In the case of `CNC(=O)[C@@H]1C[C@@H](NC(=O)CCCc2cccs2)CN1C1CCOCC1` it was -0.828%.
In the case of `Cc1ccccc1N1CCN(C(=O)c2cscn2)C(C)C1` (stereo not drawn) it was 0.403%; in that of `O=C(c1sccc1Cl)N1CCC(Cn2cc(CO)nn2)CC1`, -7.12%.
Regarding `O=c1[nH]c(-c2ccc(Cl)cc2)nc2c1CCNC2`, the cytotoxicity at 10 µM stood at 4.42%.
The value for `O=C(COc1cccc(F)c1)N1C[C@H](CO)C[C@H](CN2CCCC2)C1` was 1.76%; that for `Cc1cc(C(F)(F)F)cc(N2CCC3(CCC(=O)N(CCO)C3)CC2)n1` was 8.09%; that for `CC(C)[C@]1(O)CN(C(=O)COCC(N)=O)C[C@H]1C` was 7.37%.
The value for `Cn1ccc2c(-c3nccc(N)n3)ccnc21` was -16%.
The value for `CC1CN(Cc2nc(Cc3ccccc3F)no2)CCN1C` (stereo not drawn) was -7.44%; that for `Cn1cc(C(=O)N2CCCC(C(=O)CCc3ccccc3)C2)cn1` (stereo not drawn) was -5.16%; that for `NC(=O)c1ccc(C2CCCN2C(=O)CCc2nc3ccccc3s2)s1` (stereo not drawn) was -8.8%.
Turning to `Cc1nn(C)c2nc(NC3CCNCC3)sc12`, the cytotoxicity at 10 µM is -10.4%.
As to `Cc1cc(CN2CCC(CNC(=O)CN3CCCCCC3)C2)[nH]n1` (stereo not drawn), the cytotoxicity at 10 µM is -131%.
`COc1cccc2c1OCC(C(=O)N1CCC(NS(C)(=O)=O)CC1)C2` (stereo not drawn): the cytotoxicity at 10 µM was 1.49%.
The value for `Cc1n[nH]c(C)c1CCC(=O)N1CCc2c(nc[nH]c2=O)C1` was -5%.
As for `CCc1nc(CN2CCN(C(=O)c3csnn3)CC2)cs1`, the cytotoxicity at 10 µM was -9.04%.
The value for `CCCN(C)S(=O)(=O)N1CCCC1c1ccco1` (stereo not drawn) was -8.72%; that for `CCOc1ccc(C(=O)N2CCCC(n3nc(C)nc3C)C2)cc1` (stereo not drawn) was -4.34%; that for `COc1cc(C(=O)Nc2cn[nH]c2)ccc1C` was -7.33%.
Take `CC(OCC1CC1)C(=O)N1CCCN(c2ncccc2C#N)CC1` (stereo not drawn): the cytotoxicity at 10 µM is -11.6%.
In the case of `CN(CCC#N)C(=O)CN1CCCC1c1ccsc1` (stereo not drawn) it was -5.26%; in that of `NC(=O)CN1CCCN(C(=O)Cc2ccc3c(c2)OCO3)CC1`, 2.96%.
Take `CC(C)c1nc(C2CCCN2CC(=O)Nc2nncs2)no1` (stereo not drawn): the cytotoxicity at 10 µM is -3.13%.
Take `CCc1n[nH]c(C2CN(C(=O)c3ncoc3C(C)C)CCO2)n1` (stereo not drawn): the cytotoxicity at 10 µM was -9.8%.
With `Cc1nc(CN2CCC(N(C)Cc3noc(C4CC4)n3)C2)oc1C` (stereo not drawn), the cytotoxicity at 10 µM is -11.1%.
The value for `CN(C)c1ccnc(C2CCCN2)n1` (stereo not drawn) was 1.76%; that for `CC1(C)CC(N(Cc2ccccc2)Cc2ncc[nH]2)CC(C)(C)N1` was 0.385%; that for `O=C(NC1CC1)[C@H]1CC[C@@H]2[C@@H](CCN2CCOCc2ccccc2)O1` was -115%.
The value for `COCC(=O)N1CCC2(CCN(Cc3ccc(C)cc3)CC2)CC1` was 6.68%; that for `COCCN1C(=O)CC[C@@H]2[C@@H]1CCN2Cc1c(C)noc1C` was 6.57%.
The value for `CNC(=O)[C@H]1C[C@H]2OCC[C@H]2N(CC2CCOCC2)C1` was 6.46%; that for `COc1cc(N2CCC3(CCCN(C(=O)c4cnccn4)C3)C2)ncn1` (stereo not drawn) was -2.48%.
Consider `CCOC[C@]12COC[C@H]1CN(Cc1ccc(F)c(F)c1)C2`, for which the cytotoxicity at 10 µM is -107%.
In the case of `COCCN1CCO[C@@H]2CN(C(=O)Cc3cccc(F)c3)CC[C@@H]2C1` it was 5.95%.
In the case of `COc1ccc(C2Nc3ccccc3N=C3CNC(=O)C32)cc1OC` (stereo not drawn) it was 5.56%; in that of `CC(C)CCN1C[C@@H]2C[C@H](C(=O)N3CCCC3)[C@H](C1)O2`, 4.82%.
